From PubChem BioAssay
In the library only some 4.1% were active in any assay of this set; here they are far more common.
KCC2 mod – modulates chloride dependent transport by human KCC2; Q9H2X9; KCC2 cells, thallium flux FluoZin-2 fluorescence; B-score of Tl+ flux slope (higher = more flux/activation; lower = inhibition) at 10 µM; 190,000 tested, 2.2% active;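 active means thallium flux slope and its plate-corrected score both differing from the plate sample mean at a set confidence after two filtering rounds, in either direction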;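 further: slope of fluorescence scaled to starting intensity during 10 to 20 s after thallium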
hERG rescue – shields human hERG channel from block by proarrhythmic agents. Q12809. CHO-hERG, FluxOR thallium flux, dofetilide IC70 present. activation (rescue from dofetilide block), less the hit threshold, % at 10 µM. 310,000 tested, 0.51% active. AID 1511;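 active means activation above the mean of controls blocked by dofetilide plus 5 SD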;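 further: thallium influx through hERG after potassium depolarization seen as dye fluorescence rise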
KCNK9 inh – inhibitors of human KCNK9 two-pore domain potassium channel. Q9NPC2. AID 488922. HEK293 KCNK9, FluxOR thallium flux fluorescence; stronger effect = lower value. B-score at 10 µM. 310,000 tested, 1.2% active;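 active means ratio B-score over 3 SD below the library mean, with starting fluorescence within 5 SD of its mean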;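 further: negative B-score means less thallium flux so channel inhibition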
KCNQ1 act – human KCNQ1 channel potentiation or activation | P51787 | CHO-K1 KCNQ1, thallium flux FluxOR fluorescence; stronger effect = higher value | B-score at 10 µM | 310,000 tested, 0.35% active | AID 2648;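 active means fluorescence ratio B-score, a plate-corrected score, at least three library SD, with initial intensity B-score within 5 SD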
Target sequence (P51787 whole entry, looked up): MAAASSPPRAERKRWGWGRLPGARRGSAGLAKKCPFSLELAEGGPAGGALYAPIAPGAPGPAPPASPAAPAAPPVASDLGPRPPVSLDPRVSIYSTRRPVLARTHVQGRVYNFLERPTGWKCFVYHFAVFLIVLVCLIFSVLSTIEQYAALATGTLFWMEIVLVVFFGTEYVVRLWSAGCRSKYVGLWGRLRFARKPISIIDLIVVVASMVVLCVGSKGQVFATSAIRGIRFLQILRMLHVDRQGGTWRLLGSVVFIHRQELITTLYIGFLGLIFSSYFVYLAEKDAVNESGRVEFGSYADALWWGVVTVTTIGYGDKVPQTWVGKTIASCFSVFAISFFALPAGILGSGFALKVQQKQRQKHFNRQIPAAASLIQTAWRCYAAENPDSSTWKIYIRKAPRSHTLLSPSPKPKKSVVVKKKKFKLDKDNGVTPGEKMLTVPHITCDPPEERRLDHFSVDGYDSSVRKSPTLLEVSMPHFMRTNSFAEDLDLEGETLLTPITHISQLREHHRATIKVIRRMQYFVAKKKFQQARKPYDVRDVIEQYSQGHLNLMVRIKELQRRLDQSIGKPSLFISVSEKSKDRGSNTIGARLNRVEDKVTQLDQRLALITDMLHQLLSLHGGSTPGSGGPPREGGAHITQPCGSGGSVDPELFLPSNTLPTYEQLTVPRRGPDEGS
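assay system = CHO-K1 cells stably expressing KCNQ1 | medium = assay buffer, equal DMSO in all wells | timing = 37 °C overnight plating, 90-min dark dye load, 20-min compound pretreatment | measured by = kinetic FluxOR thallium fluorescence, 10-s 1-Hz baseline, 110-s post-stimulus read | measure = fluorescence change relative to baseline, converted to B score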
KCNK3 block – human KCNK3 channel inhibition, primary screen; O14649; CHO-KCNK3 thallium flux, FluxOR fluorescence; stronger effect = lower value; B-score at 10 µM; 340,000 tested, 0.84% active; AID 602410;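 active means B-score under library mean minus 4 SD, starting fluorescence ratio at most library mean plus 5 SD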;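 further: more negative B-score means stronger inhibition of thallium flux through KCNK3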
KCNQ1 inh – blocks the human KCNQ1 potassium channel | B-score at 10 µM | CHO-K1 KCNQ1, FluxOR thallium flux fluorescence; stronger effect = higher value | 310,000 tested, 1.3% active | P51787;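 active means compounds whose thallium flux B-score, printed positive for inhibition, exceeds three library SD while starting fluorescence stays within three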;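 further: channel opened by potassium depolarization with thallium stimulus after 20 min compound exposure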
KCC2 sec1 – KCC2 (human) modulation, secondary assay. shares compounds with KCC2 mod. HEK293-KCC2, thallium flux, FluoZin2 fluorescence; stronger effect = higher value. normalised thallium flux (F/F0 slope) at 10 µM. 3,700 tested, 15% active;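 active means thallium flux slope above the same plate's solvent-only control mean plus 3 SD; inconclusive means the two replicate wells disagree; inactive means no significant difference from solvent-only control wells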
KCC2 bumet counter – thallium flux despite bumetanide block in KCC2 cells, secondary assay 3. shares compounds with KCC2 mod. 3,700 tested, 49% active. AID 1714. HEK293-KCC2 + bumetanide/ouabain, thallium flux FluoZin2; stronger effect = higher value. normalized thallium flux at 10 µM;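 active means thallium entry rate above the same plate's blocked-transporter control wells by more than 3 SD; inconclusive means the two repeat wells disagree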;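 further: raw slope of fluorescence over initial fluorescence between 10 and 20 s after thallium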
KCC2 secondary2 – KCC2 (human) modulation, second secondary assay | 3,700 tested, 23% active | HEK293-KCC2, thallium flux FluoZin2 fluorescence; actives lie on both sides; F/F0 rise rate, 10–20 s post-thallium | shares compounds with KCC2 mod | normalized thallium flux at 10 µM | AID 1715;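 active means thallium flux slope more than 3 SD above or below the plate's solvent-only control mean, mostly below; inconclusive means the two repeat wells disagreed; inactive means no significant shift from solvent-only controls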;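 further: raw slope with 0.1% DMSO as baseline and bumetanide as block control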
HEK293 Tl flux – acts in parental HEK cells, KCC2 counter-screen. thallium flux rate (normalised fluorescence) at 10 µM. HEK293 parental cells, thallium flux FluoZin2, ouabain; baseline-ratio fluorescence slope, 10–20 s after thallium. AID 1716. shares compounds with KCC2 mod. 3,700 tested, 46% active;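 active means thallium flux rate significantly above the same plate's solvent-only control wells, beyond their mean plus 3 SD; inconclusive means the two replicate wells gave conflicting results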
KCC2 retest ouab – KCC2 (human) modulation, ouabain retest. shares compounds with KCC2 mod. HEK293-KCC2, thallium flux FluoZin2 fluorescence; bidirectional: low = inhibitor, high = activator. raw Tl+ flux slope (below DMSO = inhibition, above = activation) at 10 µM. 3,700 tested, 48% active. AID 1717;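 active means thallium flux slope beyond 3 SD from same-plate DMSO control mean in most replicates, usually higher, sometimes lower; inconclusive means repeat tests gave conflicting results; inactive means no significant difference from controls in most replicates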;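 further: slope of initial-normalized fluorescence between seconds 10 and 20 after thallium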
HEK293 Tl flux2 – parental HEK flux effect, counter-screen 2; shares compounds with KCC2 mod; thallium flux slope at 10 µM; 3,700 tested, 33% active; HEK293 parental, thallium flux FluoZin-2 fluorescence slope;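 active means thallium flux slope above the same plate's solvent-control mean plus 3 SD in both duplicate wells; inconclusive means duplicate wells that disagreed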;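 further: run without ouabain in cells lacking the KCC2 cotransporter; slope of fluorescence scaled to its starting value between 10 and 20 s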
KCNQ1 inh valid – human KCNQ1 channel inhibition, validation assay; shares compounds with KCNQ1 inh; inhibition, % at 10 µM; AID 588353; KCNQ1 cell line, FluxOR thallium flux fluorescence; 1,600 tested, 93% active;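 active means primary screen active, with duplicate mean exceeding buffer control mean plus 3 SD of buffer wells, cut at about 28% in these data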;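 further: 0% = buffer control ratio and 100% = XE991 inhibitor control ratio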
CHO Tl flux – activity in parental CHO cells lacking KCNQ1 | shares compounds with KCNQ1 inh | parental CHO-K1, FluxOR thallium flux fluorescence ratio; stronger effect = lower value; zero means no signal rise above baseline | fluorescence ratio (Tl flux) at 10 µM | 1,600 tested, 21% active | AID 588366;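 active means mean of duplicate thallium-flux fluorescence ratios in parental host cells more than 5 SD below the buffer control mean, cut at about 0.38 in these data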;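 further: ratio is peak minus minimum fluorescence divided by baseline fluorescence; actives read low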
KCNQ2 spec – KCNQ1 inhibitor that also blocks rat KCNQ2 channel; KCNQ2 cells, FluxOR thallium flux fluorescence; shares compounds with KCNQ1 inh; 1,600 tested, 71% active; inhibition, % at 10 µM;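 active means mean percent inhibition of the KCNQ2 thallium signal more than 5 SD above the buffer-only control wells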;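 further: KCNQ2 expressed in CHO cells; 0% = buffer control wells and 100% = XE-991 inhibitor control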
KCNQ1-KCNE1 inh – KCNQ1 inhibitor that also blocks human KCNQ1/KCNE1 channel | shares compounds with KCNQ1 inh | KCNQ1/KCNE1 cells, FluxOR thallium flux fluorescence | inhibition, % at 10 µM | 1,600 tested, 77% active;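 active means mean percent inhibition of duplicate wells above the buffer-only control mean plus 3 SD of those controls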;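 further: 0% = buffer only wells and 100% = XE-991 inhibitor control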
KCNK9 block conf – human KCNK9 inhibitor confirmation | inhibition, % at 10 µM | 4,900 tested, 43% active | shares compounds with KCNK9 inh | HEK293 KCNK9 cells, FluxOR thallium flux fluorescence;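 active means thallium signal inhibited by more than 5 SD of the compound-free buffer control wells, on both duplicate plates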;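 further: 0% = assay buffer control wells without compound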
Kir2-1 spec – selectivity of KCNK9 modulators against mouse Kir2.1; inhibition, % at 10 µM; shares compounds with KCNK9 inh; AID 492993; 4,900 tested, 4% active; Kir2.1 cells, FluxOR thallium flux fluorescence;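 active means thallium signal drop more than 5 SD beyond the mean of the no-compound control wells, seen in both duplicate plates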;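 further: signal is fluorescence rise after thallium addition divided by baseline fluorescence; plate controls were assay buffer only for no effect and full block by chlorpromazine control for full effect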
KCNK9 uninduced – second check of KCNK9 modulator effects in non-induced HEK293 cells; AID 492997; shares compounds with KCNK9 inh; inhibition, % at 10 µM; 4,900 tested, 40% active; FluxOR thallium flux;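 active means thallium signal drop beyond 5 SD of the untreated control mean, on both duplicate plates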;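 further: plate controls were buffer only IC0 wells for no effect and SID17386958 at its maximal inhibitory level for full effect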
KCNK3 confirm – confirmation of human KCNK3 two-pore domain potassium channel inhibitors; shares compounds with KCNK3 block; CHO-KCNK3 thallium flux, FluxOR fluorescence; 0% buffer, 100% carvedilol maximal block; ratio percent of control, % at 10 µM; 2,400 tested, 99% active; AID 651638;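 active means ratio percent of control, averaged over triplicates, above buffer control mean plus 5 SD, cut at about 64% in these data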;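 further: ratio is the fluorescence rise from min to max over baseline after thallium stimulus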
KCNK3 noninduced – activity in cells without induced KCNK3 expression. 2,400 tested, 40% active. shares compounds with KCNK3 block. non-induced KCNK3 parental cells, FluxOR thallium flux; stronger effect = lower value. thallium flux ratio (lower = more inhibition) at 10 µM;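 active means thallium flux ratio, averaged over three wells, more than 5 SD below the buffer control mean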;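 further: host cells are CHO cells without KCNK3 induction; ratio is peak minus trough fluorescence over baseline then normalized to buffer controls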
An asterisk follows results filed as active; i = inactive; ? = inconclusive; · = no result given.

SMILES	KCC2 mod	hERG rescue	KCNK9 inh	KCNQ1 act	KCNK3 block	KCNQ1 inh	KCC2 sec1	KCC2 bumet counter	KCC2 secondary2	HEK293 Tl flux	KCC2 retest ouab	HEK293 Tl flux2	KCNK3 confirm	KCNK3 noninduced	others
CN(Cc1ccccc1)c1oc(COc2ccccc2F)nc1C#N	·	-11	i	i	-13*	i	0.0083	0.0049	0.032	0.0067	?	0.011	115*	0.14*
O=C(CSc1ccccn1)Nc1cccc(NC(=O)CSc2ccccn2)n1	·	-10	i	i	i	i	?	?	0.032	0.007	0.021	0.01	·	·
O=C(NCCc1cn2ccccc2n1)c1cc(COc2ccc3ncccc3c2)on1	·	-27	i	i	-14*	i	0.0076	0.0064	0.03	0.0074	?	0.0097	130*	i
COc1ccc(C(=O)CSC2=C(C#N)C3(CCCCC3)C(C#N)=C(N)N2)cc1	-2.9	-22	i	i	-10*	i	0.0073	0.0052	0.034	0.0064*	0.016*	0.011	112*	0.12*
Cc1cc(Br)ccc1-n1[nH]c(C)c(C=Nc2cccc3nsnc23)c1=O	16*	-6	i	i	i	i	0.011	0.043*	0.029	0.017*	0.04*	?	·	·	KCNK9 block conf=i;Kir2-1 spec=i;KCNK9 uninduced=i
COc1ccc([N+](=O)[O-])cc1NC(=O)CC(C)c1ccccc1 (stereo not drawn)	-0.96	-2	i	i	i	i	·	·	·	·	·	·	·	·
Cc1cc(S(=O)(=O)N2CCN(c3ccccc3C)CC2)ccc1F	·	-11	i	i	-9.8*	11*	·	·	·	·	·	·	·	·	KCNQ1 inh valid=168*;CHO Tl flux=0.35*;KCNQ2 spec=i;KCNQ1-KCNE1 inh=i
Cc1nnc(SCC(=O)c2c[nH]c3ccccc23)n1C1CC1	·	·	·	·	i	·	·	·	·	·	·	·	·	·
Cn1c(CNC(=O)OC(C)(C)C)nnc1SCc1c(Cl)cccc1Cl	0.093	-9	i	i	i	i	·	·	·	·	·	·	·	·
CCc1ccccc1NC(=O)c1cc(S(=O)(=O)N(C)C)ccc1N1CCCC1	·	-12	i	i	i	i	·	·	·	·	·	·	·	·
Cc1cccc(NC(=S)N/N=C(\c2ccccc2)C(C)C)c1	33*	-3	i	i	i	i	0.0059	0.06*	0.05*	0.04*	0.055*	0.036*	·	·	KCNK9 block conf=i;Kir2-1 spec=i;KCNK9 uninduced=i
CC1Cc2ccccc2N1C(=O)c1ccc(N2CCCCC2)c([N+](=O)[O-])c1 (stereo not drawn)	-4.7*	-13	-11*	i	i	i	0.011	?	?	0.0069	0.013*	0.01	·	·	KCNK9 block conf=49%*;Kir2-1 spec=i;KCNK9 uninduced=25%*
CC(C)C(CCNC(=O)CC(Cc1ccccc1)c1ccco1)c1ccco1 (stereo not drawn)	-4.5*	-15	i	i	-9.4*	i	?	0.005	?	?	0.016*	0.0095	120*	0.15*
O=C(COC(=O)CCc1c[nH]c2ccccc12)NC1CCS(=O)(=O)C1 (stereo not drawn)	1.1	-7	i	i	i	i	·	·	·	·	·	·	·	·
CN(c1ccc(F)cc1)S(=O)(=O)c1ccc(Cl)c(C(=O)Nc2ccncc2)c1	·	-13	i	i	i	i	·	·	·	·	·	·	·	·
Cc1ccc(N2CCN(C(=O)c3cc(COc4c(C)cccc4C)on3)CC2)c(C)c1	·	-20	i	i	i	7*	·	·	·	·	·	·	·	·	KCNQ1 inh valid=86*;CHO Tl flux=0.39;KCNQ2 spec=113%*;KCNQ1-KCNE1 inh=108%*;KCNK9 block conf=i;Kir2-1 spec=i;KCNK9 uninduced=i
COCCNCC(O)CON=C1c2ccccc2-c2ccccc21 (stereo not drawn)	0.63	-27	i	i	i	i	·	·	·	·	·	·	·	·
COc1ccc(CNc2oc(COc3ccccc3)nc2C#N)cc1	·	-12	i	i	-8.9*	i	0.0075	?	0.031	0.007	?	0.0096	117*	0.16*
COc1cccc(CN(C)C(=O)c2cc(COc3ccc4ncccc4c3)on2)c1	·	-19	i	i	-9.8*	i	0.0071	0.0036	0.025*	?	0.014*	0.0099	120*	i
